In assay [1] the test system is CHO-MG (Chinese hamster). The assay can be described thus: Cytotoxicity in CHO-MG cell lines. As to conditions: Cricetulus griseus.
The nature of assay [2]: Ratio of IC50 value determined in L1210 cell lines to the IC50 value determined in DFMO treated L1210 cell lines was evaluated. In kind it is functional.
Assay [3] deals with CHO (Chinese hamster). The assay can be described thus: Cytotoxicity in CHO cell lines. As to conditions: Cricetulus griseus.
Assay [4] concerns L1210. The assay can be described thus: Cytotoxicity in L1210 cell lines. As to conditions: Mus musculus. In kind it is functional, cell-based. In outline:
(§1)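 L1210 murine leukemia cells, early to mid log phase, in RPMI with 10% FCS, glutamine, antibiotics and 2 mM aminoguanidine at 37 °C, 5% CO2. Cells were seeded at 5 × 10^4 cells/mL with drug added at seeding. For line 3, DFMO at 5 mM was present in the medium from drug addition. After 48 h of exposure, growth was read as MTT formazan absorbance at 540 nm.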

Assay [5] has as its system L1210. The assay can be described thus: Cytotoxicity in DFMO treated L1210 cell lines. The settings on record: Mus musculus. In kind it is functional, cell-based. Summed up: as §1
A short description of assay [6]: Ratio of IC50 value determined in CHO-MG cell lines to the IC50 value determined in CHO cell lines was evaluated.

One may read the IC50 as the concentration at which inhibition is half-maximal. Lower therefore signals inhibition by little substance. As for `CCCCNCc1c2ccccc2cc2ccccc12.Cl`, the IC50 in assay [1] came to 11.2 µM; in assay [3], 10.5 µM. The Ratio in assay [2] came to 0.7.

Turning to `Cl.NCC(O)CNCCCCNCc1c2ccccc2cc2ccccc12` (stereo unspecified), the IC50 in assay [4] was found to be 1500 nM; in assay [1] it was 9.5 µM; in assay [5], 2.3 µM; in assay [3], 9.1 µM. The Ratio in assay [2] is 0.7; in assay [6] it was 1.

Consider `Cl.Cl.NCCCCNCc1c2ccccc2cc2ccccc12`, for which the IC50 in assay [1] was determined as 7.6 µM; in assay [3], 7.7 µM. In assay [2], the Ratio was determined as 0.7.

Consider `Cl.Cl.NCCCCCCCCNCc1c2ccccc2cc2ccccc12`, for which the IC50 is 3000 nM in assay [4], 4.9 µM in assay [1], 4.6 µM in assay [5] and 4.9 µM in assay [3]. For the same molecule, the Ratio in assay [2] came out at 0.7; in assay [6], 1.

As to `Cl.Cl.NCCOCCOCCNCc1c2ccccc2cc2ccccc12`, the IC50 in assay [4] turned out to be 11300 nM; in assay [1] it was 15.9 µM; in assay [5], 17 µM; in assay [3], 12.6 µM. Besides, the Ratio in assay [2] is reported as 0.7; in assay [6] it was 1.3.

Regarding `Cl.NCCCNCCCCNCc1c2ccccc2cc2ccccc12`, the IC50 was determined as 9.5 µM in assay [1] and 0.4 µM in assay [3]. Besides, the Ratio in assay [2] came to 2; in assay [6], 24.

`Cl.NC1CCC(NCCCCNCc2c3ccccc3cc3ccccc23)CC1` (stereo unspecified): the IC50 was found to be 1000 nM in assay [4], 17.4 µM in assay [1], 0.7 µM in assay [5] and 2.5 µM in assay [3]. For the same molecule, the Ratio in assay [2] is listed as 1.4; in assay [6], 7.

Consider `Cl.NCCCCNCCCCNCc1c2ccccc2cc2ccccc12`, for which the IC50 in assay [1] is 66.7 µM; in assay [3] it was 0.45 µM. Besides, in assay [2], the Ratio turned out to be 2.

For `Cl.NCCCCNCCCCNCc1ccc2ccc3cccc4ccc1c2c34`, the values for the IC50 in assay [1], in assay [5] and in assay [3] were 15.5 µM, 0.36 µM and 0.46 µM, respectively. Further, the Ratio in assay [2] was determined as 1.1.

Take `Cl.NCCCCNCCCCNCc1ccccc1`: the Ratio in assay [2] was determined as 0.1. In assay [5], half-maximal inhibition (IC50) was put at 421 µM.

For the molecule `Cl.NCCCCNCCCCNCc1cccc2ccccc12`, the IC50 is over 100 µM in assay [1] and 0.6 µM in assay [3]. Also, in assay [2], the Ratio is listed as 1.1.
